An excerpt weighted towards active compounds, which were near 2.2% of everything screened.
PAD4 inh: PAD4 (human) enzyme inhibition | Q9UM07 | recombinant PAD4, RCA probe fluorescence polarization | inhibition, % at 6.36 µM | actives 0.41% (n = 330,000);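 active = percent inhibition above a cutoff equal to the mean of all tested compounds plus 3 SD, cut at about 15% in these data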;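 note: 0% = PAD4 with RCA probe and DMSO and 100% = probe without PAD4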
UBC13 inh: blocks human UBC13 polyubiquitin chain formation. P61088. TR-FRET. inhibition, % at 20 µM. actives 0.47% (n = 330,000). AID 485273; in the data active = inhibition above about 45%, passing the limit was not always enough
Target sequence (P61088 whole entry, looked up): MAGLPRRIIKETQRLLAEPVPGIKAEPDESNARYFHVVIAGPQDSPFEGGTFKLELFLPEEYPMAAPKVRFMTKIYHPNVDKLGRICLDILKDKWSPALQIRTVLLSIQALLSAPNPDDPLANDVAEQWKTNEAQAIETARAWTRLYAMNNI
SUMO HTRF inh: inhibitors of human SUMOylation (UBC9); P63279; HTRF SUMOylation assay, SAE1/SAE2 + UBC9, in vitro; inhibition, % at 35 µM; actives 0.36% (n = 290,000); AID 2006; in the data active = inhibition above about 50%, passing the limit was not always enough
Target sequence (P63279 whole entry, looked up): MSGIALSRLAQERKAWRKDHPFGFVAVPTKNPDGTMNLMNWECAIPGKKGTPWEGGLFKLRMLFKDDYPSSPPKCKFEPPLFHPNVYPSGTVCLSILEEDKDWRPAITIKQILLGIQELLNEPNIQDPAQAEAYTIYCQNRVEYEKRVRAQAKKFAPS
Apaf1 inhib: human Apaf-1 inhibition. O14727. reconstituted apoptosome caspase-3 activity, DEVD-Rh110 fluorescence. inhibition, % at 20 µM. actives 0.71% (n = 330,000). AID 489030; active = inhibition of at least 40% at 20 µM;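 note: plate controls were DMSO wells for no effect and DEVD-CHO caspase inhibitor wells for full effect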
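Material: cell-free apoptosome with Apaf-1, procaspase-3 and caspase-9; Buffer or medium: Hepes pH 7.5 with detergent and BSA; Reagent: cytochrome c trigger plus (Z-DEVD)2-Rh110 caspase-3 substrate; Times: compound with Apaf-1, dATP, procaspase-3 30 min, then 50 min reaction, room temperature; Technique: Rh110 fluorescence intensity.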
GSTO1 inh: counter-screen for RBBP9 inhibitors: inhibitors of human GSTO1 | P78417 | recombinant GSTO1, activity-based probe fluorescence polarization | inhibition, % at 5.96 µM | actives 1.1% (n = 300,000) | AID 1974;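 active = inhibition above the campaign mean inhibition plus 3 SD, cut at about 35% in these data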;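 note: 0% = GSTO1-1 with DMSO and 100% = wells lacking GSTO1-1 enzyme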
Target sequence (P78417 whole entry, looked up): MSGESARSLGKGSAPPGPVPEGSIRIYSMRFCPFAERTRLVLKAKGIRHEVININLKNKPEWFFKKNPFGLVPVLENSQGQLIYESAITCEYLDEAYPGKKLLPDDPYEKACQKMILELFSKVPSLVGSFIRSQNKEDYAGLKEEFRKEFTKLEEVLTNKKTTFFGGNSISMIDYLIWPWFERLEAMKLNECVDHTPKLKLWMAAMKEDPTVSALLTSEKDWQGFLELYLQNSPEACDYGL
Rin1-Abl PPI inh: human Rin1-Abl interaction inhibition; TR-FRET Rin1/Abl binding, biochemical; inhibition, % at 7.35 µM; actives 0.4% (n = 360,000); P00519+Q13671; AID 588664; in the data active = inhibition above about 5%, passing the limit was not always enough
GSTO1 confirm: confirmation of human GSTO1 inhibitors | shares compounds with GSTO1 inh | recombinant GSTO1, probe fluorescence polarization | inhibition, % at 5.96 µM | actives 54% (n = 2,400);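 active = inhibition above the primary screen's cutoff, its mean inhibition plus 3 SD, cut at about 35% in these data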;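 note: loss of polarization as inhibitors block binding of rhodamine sulfonate ester activity probe; 0% = GSTO1 with DMSO and 100% = wells lacking GSTO1 enzyme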
GSTO1 recomb ABPP: blocks recombinant human glutathione S-transferase omega 1 | shares compounds with GSTO1 inh | recombinant GSTO1, gel ABPP SE-Rh probe fluorescence | inhibition, % at 1 µM | actives 30% (n = 130) | AID 463110;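 active = inhibition of the enzyme GSTO1 above about 75%, limit read from the data; inactive = inhibition below that limit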
* = called active by the depositor; ? = inconclusive; . = no result shown.

SMILES	PAD4 inh	UBC13 inh	SUMO HTRF inh	Apaf1 inhib	GSTO1 inh	Rin1-Abl PPI inh	GSTO1 confirm	others
O=C(CNC(=O)c1ccccc1)NCCc1ccc(O)c(O)c1	4.2	6.6	-0.6	1.6	75.3*	5.8	7.4
CCOC(=O)C1CCN(C(=O)c2ccc3c(=O)n4nc(Nc5ccccc5)sc4nc3c2)CC1	.	.	.	.	.	-7.0	.
COc1ccc(Br)cc1-c1nc(CCl)cs1	1.5	?	0.4	8.8	72.5*	-78.6	97.1*	GSTO1 recomb ABPP=53.0
O=C(NCCc1ccccc1)C(c1cccs1)N(C(=O)CCl)c1ccc(Cl)cc1 (centres undefined)	13.5	12.7	-9.7	14.2	103.4*	0.0	.
CSc1ncccc1C(=O)N1CCN(S(=O)(=O)c2ccccc2)CC1	-1.4	-3.6	11.3	3.5	3.8	-0.9	.
C(=N\C(/N=C/c1ccco1)c1ccco1)/c1ccco1	-1.1	-7.7	74.5	13.7	19.4	-0.2	.
O=c1c2ccccc2oc2ccc(C#CC3(O)CCCCC3)cc12	2.5	16.1	.	26.7	-6.0	-0.2	.
C#CCOCCOCCOCCNc1nc(N2CCN(C(=O)CCCCCCCCCCNC(=O)[C@H]([C@@H](C)CC)n3cc(CCCCN=C(N)N)nn3)CC2)nc(N2CCN(C(=O)CCCCCCCCCCNC(=O)[C@H](CCCN=C(N)N)n3cc(C[C@@H](C)CC)nn3)CC2)n1	-28.1	128.9*	.	45.6*	10.0	.	.
O=C(CCc1ccc(O)cc1)c1c(O)cc(O)cc1O	0.1	3.9	-15.5	-6.9	46.4*	1.7	18.7
N#Cc1c(N)n(CCNC(=O)c2ccccc2)c2nc3ccccc3nc12	0.5	-10.1	102.4	-15.3	-0.5	0.7	.
CCn1c2ccccc2c2nnc(SCC(N)=O)nc21	-1.2	-12.3	12.1	-4.0	-2.2	-6.3	.
CC12CCC(C(=O)N(CC3CO3)C1=O)C2(C)C (centres undefined)	2.4	-3.3	-5.9	0.2	60.8*	0.6	77.2*	GSTO1 recomb ABPP=7.0
Cc1cc(O)cc(C)c1Cl	4.5	12.3	.	-4.2	7.5	-0.9	.
CC(C)(O)CC[C@@H](O)[C@](C)(O)[C@H]1CC[C@@]2(O)C3=CC(=O)[C@@H]4C[C@@H](O)[C@@H](O)C[C@]4(C)[C@H]3CC[C@]12C	-0.8	7.3	2.0	-1.0	38.9*	-0.3	6.8
O=C(O)c1cc2c(cn1)[nH]c1ccccc12	-2.8	-15.0	7.8	-0.6	55.9*	3.9	17.1
O=[N+]([O-])c1ccc2c(c1N1CCCCC1)=NC1(CCCCC1)[N+]=2[O-]	-1.5	-85.6	27.5	13.0	57.1*	-7.5	6.5
CCN(CC)CCn1c2c(c(SCC(=O)Nc3nc4ccc(C)cc4s3)nc1=O)CCC2	10.5	20.0	.	16.5	7.4	2.5	.
O=C1c2ccccc2C(=O)C12OC2c1ccc(Cl)cc1 (centres undefined)	-17.9	-16.8	.	27.2	44.7*	.	14.6
C[C@@H]1Cn2cnc(C(=O)N[C@@H](Cc3c[nH]c4ccccc34)C(=O)OC(C)(C)C)c2C(=O)N1	.	.	.	.	.	-1.1	.
CCOc1ccc(/C=N/Nc2ccccc2)cc1	0.5	0.2	21.4	11.8	40.8*	1.8	16.1
O=C(NCc1ccccc1)c1cccc(S(=O)(=O)N2CCCCC2)c1	6.9	4.9	6.8	3.8	3.7	2.2	.
Cc1ccc(C)c(S(=O)(=O)C(C#N)c2nc3ccccc3nc2N2CCOCC2)c1 (centres undefined)	-4.4	-22.3	60.2	24.7	7.3	-2.0	.
O=C(Nc1ccc2c(c1)OCO2)c1cc(C2CCCCN2C(=O)c2ccc(Cl)cc2)on1 (centres undefined)	.	.	.	.	.	-1.1	.
Cc1[nH]n(-c2ccccc2)c(=O)c1N=Nc1ccccc1C(=O)O	1.3	-8.0	8.0	13.0	41.0*	-0.3	10.6
O=C(Nc1ccccc1Cl)N1CCCN(c2nc(-c3ccccc3)ns2)CC1	4.0	12.3	-6.6	-20.2	-10.0	-0.4	.
SMILES	PAD4 inh	UBC13 inh	SUMO HTRF inh	Apaf1 inhib	GSTO1 inh	Rin1-Abl PPI inh	GSTO1 confirm	others
Clc1ncccc1-c1nnn(-c2ccccc2)n1	-2.7	5.7	-8.5	2.0	57.8*	-1.5	4.2
CCCS(=O)(=O)NC(=O)C1(C)CCCN(C(=O)c2oc3ccccc3c2C)C1 (centres undefined)	.	.	.	.	.	-2.1	.
Cc1cc(NC(=O)Cc2cccs2)no1	-18.7	7.8	16.6	12.0	44.5*	-0.1	20.5
CCc1nnc(N/N=C/c2cc(Br)c(O)cc2O)n1N	37.2*	-14.6	-14.9	21.7	67.7*	4.8	12.8
CC1CN(C(=O)c2cc(-c3ccc(Cl)s3)nc3ccccc23)CC(C)O1 (centres undefined)	-2.8	33.2	.	18.3	-0.8	1.4	.
CN(CCCC[C@H](CNCc1ccc(-c2ccccc2)cc1)N1C[C@H](c2ccccc2)N(CCc2ccc(Cl)c(Cl)c2)C(=O)C1=O)Cc1ccc(-c2ccccc2)cc1	.	.	-0.9	.	.	.	.
CCOc1ccccc1N1CCN(C(=O)c2cc(-c3cc(OC)ccc3OC)nc3ccccc23)CC1	-0.7	-8.4	5.8	15.0	0.7	1.8	.
Cn1c(=O)c2[nH]c(-c3ccccc3O)nc2n(C)c1=O	-2.5	2.2	1.1	7.3	38.0*	.	13.3
C=CCn1c(SCC(=O)c2ccc(O)c(O)c2)nnc1-c1cccnc1	1.2	4.0	9.4	-5.2	40.2*	0.4	13.4
Nc1ccc2c(c1)C(=O)c1ccccc1-2	-1.3	-102.3	.	-2.2	6.0	-12.1	.
O=C1CCN(Cc2ccccc2)CCN1[C@H](COc1ccccc1)c1ccccc1	-8.3	10.1	9.8	21.9	83.5*	3.4	4.4
COc1ccc(CCn2c(N)c(S(=O)(=O)c3cccs3)c3nc4ccccc4nc32)cc1OC	-6.7	-10.3	-29.6	-0.1	0.4	-0.8	.
NN1C(=O)/C(=C\c2ccco2)SC1=S	6.4	-20.9	91.4	-11.6	42.5*	-0.3	15.9
C[C@@H]1CN([C@H](C)CO)C(=O)CCCn2cc(nn2)CO[C@H]1CN(C)C(=O)Nc1ccc2c(c1)OCCO2	.	.	.	.	.	2.6	.
CCOc1cc(CNc2ccc(O)cc2)ccc1OCc1ccc(Cl)cc1Cl	30.4*	-2.0	28.4	93.5*	87.3*	0.1	3.2
N#CC1=C(N)C(C#N)(C#N)[C@H](c2ccoc2)[C@H]2CN(Cc3ccccc3)CC=C12	-4.0	-19.2	62.1*	59.1*	23.7	-4.5	.
O=C(CCl)N1c2ccccc2CCc2ccccc21	3.3	-1.3	4.4	-3.6	68.7*	-0.8	85.1*	GSTO1 recomb ABPP=50.0
O=C1C(=O)N(CCO)C(c2ccccc2[N+](=O)[O-])/C1=C(\O)c1ccccc1 (centres undefined)	9.8	0.3	14.6	1.7	-0.2	4.8	.
CCCNC(=O)c1ccc2c(=O)n3c(-c4ccc(C)cc4)csc3nc2c1	3.0	-9.0	-6.3	29.4	45.8*	-0.8	28.0
C=CCn1c(SCC(=O)c2ccc(O)c(O)c2)nnc1-c1ccccc1OC	6.1	-16.9	17.6	9.3	40.9*	3.4	8.4
COc1ccccc1CNC(=O)COC(=O)Cc1ccc(Br)cc1	3.3	7.2	.	5.4	.	1.6	.
CCOC(=O)c1cc2c(c(CCO)n1)[C@H](CCO)N(S(=O)C(C)(C)C)C2 (some centres undefined)	.	.	.	.	.	-2.6	.
